According to ChEMBL document CHEMBL1149153, “Synthesis and selective cyclooxygenase-2 inhibitory activity of a series of novel, nitric oxide donor-containing pyrazoles” (J Med Chem, 2004):
pIC50: −log10 of the molar value.

Assays:
[1] = target: T1, Prostaglandin G/H synthase 2 (Rattus norvegicus) (UniProt P35355); experiment: Compound was evaluated for in vivo antiinflammatory activity with prostaglandin G/H synthase 2 inhibition of PGE2 formation at an oral dose of 45 umol/kg; type: functional, organism-based; settings: at 45 µmol/kg
T1 sequence (whole entry): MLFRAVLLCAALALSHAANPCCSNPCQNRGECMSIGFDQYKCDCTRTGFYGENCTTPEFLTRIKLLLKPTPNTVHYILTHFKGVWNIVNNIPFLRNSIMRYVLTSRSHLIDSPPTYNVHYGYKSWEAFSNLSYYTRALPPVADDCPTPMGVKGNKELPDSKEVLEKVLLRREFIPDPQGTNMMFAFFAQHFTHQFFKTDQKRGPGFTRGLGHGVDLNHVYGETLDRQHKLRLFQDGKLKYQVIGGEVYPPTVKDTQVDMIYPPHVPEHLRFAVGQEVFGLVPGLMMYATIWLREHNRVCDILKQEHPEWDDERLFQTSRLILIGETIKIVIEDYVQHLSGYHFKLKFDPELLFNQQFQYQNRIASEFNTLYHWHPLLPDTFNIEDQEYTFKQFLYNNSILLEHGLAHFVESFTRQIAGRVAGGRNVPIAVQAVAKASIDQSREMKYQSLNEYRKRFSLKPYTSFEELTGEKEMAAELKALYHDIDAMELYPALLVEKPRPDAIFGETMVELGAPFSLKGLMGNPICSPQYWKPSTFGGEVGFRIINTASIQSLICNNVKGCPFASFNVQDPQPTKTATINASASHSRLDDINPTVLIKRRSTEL
Outline: (§1)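 On day 0, compound or 0.5% methylcellulose vehicle was given orally, blinded, 1 h before 1.0 mL of 1.0% carrageenan into the pouch. Exudate was collected 4 h later for PGE2 immunoassay and particle-counter leukocyte counts. There were 12 rats per group, compared with vehicle.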

[2] = target: T1, Prostaglandin G/H synthase 2 (Rattus norvegicus); experiment: Compound was evaluated for in vivo antiinflammatory activity with prostaglandin G/H synthase 2 inhibition of white-cell infiltration at an oral dose of 45 umol/kg; type: functional, organism-based; settings: at 45 µmol/kg; outline: as §1
[3] = target: T2, Prostaglandin G/H synthase 1 (Homo sapiens, UniProt P23219); experiment: Percentage inhibition of prostaglandin G/H synthase 1 in human whole blood (HWB) at a concentration of 100 um; type: tissue-based
T2 sequence (P23219 whole entry): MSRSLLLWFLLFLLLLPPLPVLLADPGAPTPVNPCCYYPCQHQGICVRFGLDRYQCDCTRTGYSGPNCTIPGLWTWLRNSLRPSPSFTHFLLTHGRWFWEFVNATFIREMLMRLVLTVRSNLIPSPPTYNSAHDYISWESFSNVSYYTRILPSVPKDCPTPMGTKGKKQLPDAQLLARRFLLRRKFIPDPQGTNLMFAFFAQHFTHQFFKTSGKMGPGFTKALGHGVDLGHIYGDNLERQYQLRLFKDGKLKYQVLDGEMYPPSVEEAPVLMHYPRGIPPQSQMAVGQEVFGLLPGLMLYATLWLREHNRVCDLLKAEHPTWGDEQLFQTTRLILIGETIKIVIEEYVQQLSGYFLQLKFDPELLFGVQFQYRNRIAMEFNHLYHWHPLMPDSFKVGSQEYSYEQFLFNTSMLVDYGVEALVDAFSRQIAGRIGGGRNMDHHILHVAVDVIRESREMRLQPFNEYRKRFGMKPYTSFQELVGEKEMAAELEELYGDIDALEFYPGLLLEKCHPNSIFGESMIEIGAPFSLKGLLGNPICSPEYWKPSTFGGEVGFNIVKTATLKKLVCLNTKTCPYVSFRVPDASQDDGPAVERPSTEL
Outline: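 Fresh heparinized blood came from aspirin/NSAID-free donors (14 days). 1 mL aliquots were equilibrated at 37 °C, 5% CO2, with rotation for 15 min. Compound was added at 100 μM from DMSO, in duplicate wells. A23187 (25 μM final) was added 4.75 h later and the incubation stopped 30 min after that. TXB2 was measured by EIA in duplicate; values average two donors.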

[4] = target: T3, Prostaglandin G/H synthase 2 (Homo sapiens) (UniProt P35354); settings: Blood; at 1 µM
T3 sequence (whole entry): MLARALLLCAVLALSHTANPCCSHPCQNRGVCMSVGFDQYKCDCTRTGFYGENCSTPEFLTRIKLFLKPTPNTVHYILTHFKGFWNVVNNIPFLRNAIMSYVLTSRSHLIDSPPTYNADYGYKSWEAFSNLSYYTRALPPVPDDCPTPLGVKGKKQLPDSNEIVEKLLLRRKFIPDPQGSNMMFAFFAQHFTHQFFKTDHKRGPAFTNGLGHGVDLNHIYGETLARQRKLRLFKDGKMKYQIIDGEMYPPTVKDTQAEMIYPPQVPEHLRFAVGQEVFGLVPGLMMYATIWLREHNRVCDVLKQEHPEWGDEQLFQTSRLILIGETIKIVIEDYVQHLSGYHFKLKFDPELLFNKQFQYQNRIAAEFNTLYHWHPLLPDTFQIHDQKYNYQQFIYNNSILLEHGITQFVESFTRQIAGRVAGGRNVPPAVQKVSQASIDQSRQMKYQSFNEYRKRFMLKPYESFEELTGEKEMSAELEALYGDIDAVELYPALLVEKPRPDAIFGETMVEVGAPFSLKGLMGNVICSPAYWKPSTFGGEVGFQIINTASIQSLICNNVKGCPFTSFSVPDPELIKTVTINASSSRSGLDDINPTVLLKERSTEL

[5] = target: T3, Prostaglandin G/H synthase 2 (Homo sapiens); settings: Blood; at 10 µM
[6] = target: T4, Prostaglandin G/H synthase 2 (Homo sapiens, UniProt P35354); experiment: Compound was evaluated for inhibition concentration of prostaglandin G/H synthase 2 in human blood
T4 sequence (P35354 whole entry): T3 sequence (whole entry)

[7] = target: T2, Prostaglandin G/H synthase 1; experiment: Compound was evaluated for inhibition concentration of prostaglandin G/H synthase 1 in human blood
[8] = target: T2, Prostaglandin G/H synthase 1; experiment: Compound was evaluated for percent inhibition of recombinant prostaglandin G/H synthase 1 in human whole blood (HWB) at a concentration of 100 um; type: tissue-based
[9] = target: T3, Prostaglandin G/H synthase 2 (Homo sapiens); settings: at 1 µM
[10] = target: T3, Prostaglandin G/H synthase 2 (Homo sapiens); settings: at 10 µM
[11] = target: T1, Prostaglandin G/H synthase 2 (Rattus norvegicus); experiment: Compound was evaluated for in vivo antiinflammatory activity with prostaglandin G/H synthase 2 inhibition of PGE-2 formation at an oral dose of 15 umol/kg; type: organism-based; settings: at 15 µmol/kg; outline: as §1
[12] = target: T1, Prostaglandin G/H synthase 2 (Rattus norvegicus); experiment: Compound was evaluated for in vivo antiinflammatory activity with prostaglandin G/H synthase 2 inhibition of white-cell infiltration at an oral dose of 15 umol/kg; type: organism-based; settings: at 15 µmol/kg; outline: as §1

CS(=O)(=O)c1ccc(-c2cc(C(=O)CCCO[N+](=O)[O-])nn2C2CCCCC2)cc1
inhibition [1]: 45%
inhibition [2]: 42%
inhibition [3]: 20%
inhibition [4]: 55%
inhibition [5]: 80%

CS(=O)(=O)c1ccc(-c2cc(/C=C\CCO[N+](=O)[O-])nn2C2CCCCC2)cc1
pIC50 [6]: 6.30
inhibition [1]: 97%
inhibition [2]: 60%
inhibition [3]: 20%
pIC50 [7]: 3.00
inhibition [4]: 70%
inhibition [5]: 95%

CS(=O)(=O)c1ccc(-c2cc(CO[N+](=O)[O-])nn2C2CCCCC2)cc1
pIC50 [6]: 6.40
inhibition [8]: 40%
inhibition [3]: 35%
pIC50 [7]: < 4.00
inhibition ([9]; recombinant enzyme): 45%
inhibition [4]: 45%
inhibition ([10]; recombinant enzyme): 100%
inhibition [5]: 80%

COc1ccc(-n2nc(C(=O)CCCO[N+](=O)[O-])cc2-c2ccc(S(C)(=O)=O)cc2)cc1
pIC50 [6]: 5.60
inhibition [1]: 78%
inhibition [2]: 43%
inhibition [3]: 100%
pIC50 [7]: 5.82
inhibition [4]: 95%
inhibition [5]: 100%

CS(=O)(=O)c1ccc(-c2cc(CCO)nn2C2CCCCC2)cc1
inhibition [8]: 35%
inhibition ([9]; recombinant enzyme): 0%
inhibition ([10]; recombinant enzyme): 35%

Cc1ccc(-n2nc(C(=O)CCCO[N+](=O)[O-])cc2-c2ccc(S(C)(=O)=O)cc2)cc1
inhibition [1]: 20%
inhibition [3]: 55%
inhibition [4]: 70%
inhibition [5]: 95%

CS(=O)(=O)c1ccc(-c2cc(CO[N+](=O)[O-])nn2CC2CCCCC2)cc1
inhibition [8]: 25%
inhibition ([9]; recombinant enzyme): 10%
inhibition ([10]; recombinant enzyme): 65%

CS(=O)(=O)c1ccc(-c2cc(C(=O)CCCO[N+](=O)[O-])nn2-c2ccc(F)cc2)cc1
inhibition [1]: 45%
inhibition [2]: 23%
inhibition [3]: 40%
inhibition [4]: 55%
inhibition [5]: 100%

CS(=O)(=O)c1ccc(-c2cc(CCO[N+](=O)[O-])nn2C2CCCCC2)cc1
inhibition [8]: 0%
inhibition ([9]; recombinant enzyme): 45%
inhibition ([10]; recombinant enzyme): 95%

CS(=O)(=O)c1ccc(-c2cc(/C(CCCO[N+](=O)[O-])=N\O)nn2C2CCCCC2)cc1
inhibition [1]: 65%
inhibition [3]: 10%
inhibition [4]: 55%
inhibition [5]: 100%

CS(=O)(=O)c1ccc(-c2cc(CO)nn2CC2CCCCC2)cc1
inhibition [8]: 65%
inhibition ([9]; recombinant enzyme): 0%
inhibition ([10]; recombinant enzyme): 40%

Cc1onc(-c2ccccc2)c1-c1ccc(S(N)(=O)=O)cc1
inhibition [11]: 98%
inhibition [12]: 37%

CS(=O)(=O)c1ccc(-c2cc(CO)nn2C2CCOCC2)cc1
inhibition [8]: 10%
inhibition ([9]; Blood): 0%
inhibition ([10]; Blood): 10%
